# Measured values pooled from the literature.
# Compare with care: the assays were run in different laboratories.
# Effect on: cell growth or viability
Compound,cell line,assay,conditions,endpoint,result
O=c1[nH]ncc(NN=Cc2cn(-c3ccccc3)nc2-c2ccccc2)c1Cl,Jurkat,,48 h,CC50,3660 nM
C=C(NC(=O)C(=C)NC(=O)c1csc(C2=N[C@@H]3c4csc(n4)[C@H]4NC(=O)c5csc(n5)[C@H]([C@](C)(O)[C@@H](C)O)NC(=O)[C@H]5CSC(=N5)/C(=C/C)NC(=O)[C@H]([C@@H](C)O)NC(=O)c5csc(n5)[C@]3(CC2)NC(=O)[C@H](C)NC(=O)C(=C)NC(=O)[C@H](C)NC(=O)[C@H]([C@@H](C)CC)N[C@@H]2C=Cc3c([C@H](C)O)cc(nc3[C@H]2O)C(=O)O[C@@H]4C)n1)C(N)=O,LNCaP,,,EC50,4400 nM
Cc1ncsc1-c1ccc([C@H](C)NC(=O)[C@@H]2C[C@@H](O)CN2C(=O)[C@@H](NC(=O)CCCS(=O)(=O)NC(=O)c2nc(N3CCc4cccc(C(=O)Nc5nc6ccccc6s5)c4C3)ccc2-c2cnn(CC34CC5CC(CC(C5)C3)C4)c2C)C(C)(C)C)cc1,MOLT-4,MTS,48 h,IC50,8.3 nM
Nc1nc(S)nc(O)c1N=Cc1cn(-c2ccccc2)nc1-c1ccccc1,Jurkat,,48 h,CC50,17300 nM
Cc1cc(=O)oc2cc(OCCCCSC#N)ccc12,T47D,SRB,,GI50,2500 nM
O=c1[nH]ncc(NN=Cc2cn(-c3ccccc3)nc2-c2cc3ccccc3oc2=O)c1Cl,Jurkat,,48 h,CC50,> 40000 nM
Cc1nc(Nc2ncc(C(=O)Nc3c(C)cccc3Cl)s2)cc(N2CC[C@H](O)C2)n1,SU-DHL-2,ATP luminescence,"10 µM, 72 h",inhibition,33%
Cc1ccc(-c2nn(-c3ccccc3)cc2C=Nc2c(N)nc(S)nc2O)cc1,Jurkat,,48 h,CC50,13100 nM
Cc1c(-c2ccc(N3CCc4cccc(C(=O)Nc5nc6ccccc6s5)c4C3)nc2C(=O)O)cnn1CC12CC3CC(C1)CC(C(=O)NCCOCCOCCOCCNc1cccc4c1C(=O)N(C1CCC(=O)NC1=O)C4=O)(C3)C2 (centres unmarked),MOLT-4,MTS,48 h,IC50,84.6 nM
C[C@H](Nc1ccc2c(c1)OCCn1cc(N3C(=O)OC[C@H]3C(F)F)nc1-2)C(N)=O,TCC-SUP,ATP luminescence,5 days,EC50,51.6 nM
Cc1ncsc1-c1ccc([C@H](C)NC(=O)[C@@H]2C[C@@H](O)CN2C(=O)[C@@H](NC(=O)CCCCCCCS(=O)(=O)NC(=O)c2nc(N3CCc4cccc(C(=O)Nc5nc6ccccc6s5)c4C3)ccc2-c2cc(C#N)n(CC34CC5CC(CC(C5)C3)C4)c2C)C(C)(C)C)cc1,MOLT-4,MTS,48 h,IC50,20.2 nM
O=C(C[C@@H](C(F)F)n1ccc(F)n1)N1CCC(O)(Cn2cnc3c(cnn3-c3ccc(F)cc3)c2=O)CC1,LNCaP,CCK-8,1.524 nM,viability,90%
Cc1c(-c2ccc(N3CCc4cccc(C(=O)Nc5nc6ccccc6s5)c4C3)nc2C(=O)O)cnn1CC12CC3CC(CC(C3)C1)C2,MOLT-4,MTS,48 h,IC50,2.1 nM
N#CSCc1cc(=O)oc2cc(O)ccc12,T47D,SRB,,GI50,5900 nM
